Experimental findings from PMC6996566 (ChemistryOpen, 2019) are described below.

Assay type in all cases: cell-based, human
The subject of assay [1] is HUVEC. Nature of the assay: In vitro anti‐proliferative assay. In a few lines:
(§1)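 MTT assay: 5×10³ cells per well settled 24 h, then exposed to a concentration series of test compound or DMSO for 48 h. Medium replaced with fresh medium containing 10% MTT (5 mg/mL in PBS) for 4 h at 37 °C. Formazan dissolved in DMSO, absorbance read at 570 nm. Inhibition % = (OD DMSO − OD compound)/(OD DMSO − OD blank)×100, giving IC50.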

Assay [2] concerns A2780 cells. Nature of the assay: Nitrite measurement in vitro. The settings on record: 100 μM compound, 150 min, Griess reagent. In a few lines:
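A2780 cells (1×10⁷ per 10 cm dish) were exposed to 100 μM test compound for 150 min, then harvested and lysed in RIPA buffer for 30 min on ice. Lysates were mixed with Griess reagent for 30 min in the dark and read at 540 nm. Nitrite was quantified against a sodium nitrite standard curve, with diluent-treated cells as background. Mean ± SD of three independent experiments.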

Assay [3] relates to Hela. Nature of the assay: In vitro anti‐proliferative assay. The note with it: read-out: Hela (IC50); MTT, 48 h treatment; mean of triplicate determinations. The method in brief: as §1
Assay [4] has as its system A2780. Nature of the assay: In vitro anti‐proliferative assay. The settings on record: read-out: A2780 (IC50); MTT, 48 h treatment; mean of triplicate determinations. The method in brief:
as §1

Where two headings read alike, the source gives them in different places.

As for `COc1cc2c(cc1O)CC[C@@H]1[C@@H]2CC[C@]2(C)[C@@H](O)CC[C@@H]12` [compound 3, 2‐methoxyestradiol], the IC50 in assay [1] (Homo sapiens, HUVEC, 48 h, read-out: HUVEC (IC50, μM)) is 1.35 µM. Moreover, the “intracellular NO production, presented as nitrite in the cell lysates” value in assay [2] is listed as “hardly detected”.
With “3‐Phenylsulfonyl‐4‐hydroxylethoxyl‐1,2,5‐oxadiazole 2‐Oxide [compound 21]”, the IC50 in assay [1] (read-out: HUVEC (IC50), MTT, 48 h treatment, mean of triplicate determinations) came out at 1.48 µM; in assay [3], 3.05 µM; in assay [4], 1920 nM.
